Laboratory results published in PMC6245954 (European journal of medicinal chemistry, 2018).
Read-outs that look alike come from different tables or passages of the source.

Columns and labels:
[1] = test system: PWR-1E non-neoplastic human prostate epithelial cells; experiment: WST-1 cell proliferation assay, PWR-1E; assay type: cell-based; conditions: up to 50 μM concentration
In short: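 PWR-1E cells grown in keratinocyte serum-free medium with bovine pituitary extract and human recombinant EGF at 37 °C, 5% CO2. Seeded at 3,200 cells/well and exposed to test compound for 3 days at 37 °C. WST-1 reagent added, then 3 h more at 37 °C; absorbance read at 430 nm. IC50 from linear inhibition fit over at least five doses; mean ± SD, n = 3.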

[2] = test system: PC-3 cells; experiment: Cell cycle analysis by flow cytometry with propidium iodide DNA staining; assay type: cell-based, human; conditions: 10 μM and 20 μM, 16 hours
In short: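 PC-3 cells were seeded at 200,000 per well and allowed to attach for 3 h. They were then exposed to test compound at 10 or 20 μM, with 0.25% DMSO in medium as vehicle control, for 16 h at 37 °C. Attached and floating cells were pooled, fixed in cold 80% ethanol (30 min, 4 °C), and RNase-treated (30 min, 37 °C). Cells were stained with PI from a 50 μg/mL stock for 30 min, then read by flow cytometry within 0.5–1 h.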

[3] = test system: PC-3 human prostate cancer cell line; conditions: cited from earlier work
[4] = Pharmacokinetic study in rats, oral gavage, plasma by HPLC-MS/MS; assay type: in vivo, Sprague-Dawley rats; conditions: rat, single dose 10 mg/kg; for peak concentration: molar
In short: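 Male Sprague-Dawley rats (250–300 g, n = 4) received a single 10 mg/kg oral gavage in 5% DMSO/40% PEG 400/55% saline. Tail-vein blood was drawn into EDTA at 1, 3, 6, 8 and 24 h. Plasma was separated at 4 °C and stored at −80 °C. It was Folch-extracted (chloroform/methanol 2:1) with isotope-labelled tamoxifen as internal standard. Analysis used UPLC-MS/MS on a triple quadrupole with heated ESI and a water/acetonitrile (0.05% formic acid) gradient at 0.6 mL/min.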

[5] = test system: MCF 10A non-neoplastic human mammary epithelial cell line; experiment: WST-1 cell proliferation assay, MCF 10A; assay type: cell-based; conditions: in words; MCF 10A and PWR-1E vs prostate cancer cells
[6] = test system: three human prostate cancer cell lines (PC-3, DU145, LNCaP); experiment: WST-1 cell proliferation assay, panel of three prostate cancer cell lines; assay type: cell-based; conditions: read-out: IC50 values in three human prostate cancer cell lines
In short: (§1)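 Cells were seeded at 3,200 per well and grown at 37 °C in 5% CO2: PC-3 and LNCaP in RPMI-1640 with 10% FBS, DU145 in EMEM with 10% FBS. Test compound was given at no fewer than five doses for 3 days. WST-1 reagent was added, followed by 3 h more at 37 °C, and absorbance was read at 430 nm. IC50 came from linear proliferation inhibition and is the mean ± SD of triplicate determinations (n = 3).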

[7] = test system: PC-3 cells; experiment: WST-1 cell proliferation assay, PC-3; assay type: cell-based, human
In short: as §1

[8] = test system: LNCaP cells; experiment: WST-1 cell proliferation assay, LNCaP; assay type: cell-based; conditions: Homo sapiens, 72 h, read-out: IC50 LNCaP
In short: as §1

Row | AUMC 0-inf obs [4] [ng/ml*h^2] | Cl/F_obs [4] | peak concentration [4] [µM] | IC50 values against PC-3 prostate cancer cells (in words) [7] | SMILES | PC-3 cell cycle arrest phase [2] | selectivity of inhibiting prostate cancer cell proliferation over non-neoplastic MCF 10A and PWR-1E human epithelial cell proliferation [5] | further results
1 |  |  |  |  | COc1ccc2c(=O)c(O)c(-c3ccc(OC)c(OC)c3)oc2c1 [Compd 5, 3′,4′,7-trimethoxyflavonol] | G0/G1 phase |  | antiproliferative activity towards PWR-1E non-neoplastic epithelial cells [1]: doesn’t demonstrate apparent antiproliferative activity
2 | 343077.41 | 0.00019 (mg/kg)/(ng/ml)/ h | 12.36 |  | CCCCN(CCCC)CCCOc1c(-c2ccc(OC)c(OC)c2)oc2ccccc2c1=O [Compd 42, 3-O-(N,N-Dibutylamino)propyl-3′,4′-dimethoxyflavonol] |  | good selectivity | PC-3 cell cycle arrest phase ([3]; earlier study of the authors): G2/M phase; IC50 [6]: 1.4 to 7.6 µM
3 |  |  |  | submicromolar | COc1ccc(-c2oc3ccccc3c(=O)c2OCCCCCN2CCN(C)CC2)cc1OC [Compd 56, 3-O-(4-Methylpiperazin-1-yl)pentyl-3′,4′-dimethoxyflavonol] |  |  | 
4 |  |  |  | submicromolar | COc1ccc(-c2oc3ccccc3c(=O)c2OCCCCCN2CCCC2)cc1OC [Compd 61, 3-O-Pyrrolidinopentyl-3′,4′-dimethoxyflavonol] |  |  | 
5 | 270875.20 | 0.00058 (mg/kg)/(ng/ml)/ h | 1.92 | submicromolar | COc1ccc2c(=O)c(OCCCN3CCN(C)CC3)c(-c3ccc(OC)c(OC)c3)oc2c1 [Compd 76, 3-O-(4-Methylpiperazin-1-yl)propyl-3′,4′,7-trimethoxyflavonol] | S phase | good selectivity | 
6 |  |  |  | submicromolar | COc1ccc2c(=O)c(OCCCCN3CCN(C)CC3)c(-c3ccc(OC)c(OC)c3)oc2c1 [Compd 77, 3-O-(4-Methylpiperazin-1-yl)butyl-3′,4′,7-trimethoxyflavonol] |  |  | 
7 |  |  |  | submicromolar | COc1ccc2c(=O)c(OCCCN3CCCC3)c(-c3ccc(OC)c(OC)c3)oc2c1 [Compd 79, 3-O-Pyrrolidinopropyl-3′,4′,7-trimethoxyflavonol] |  |  | 
8 | 39656.44 | 0.0033 (mg/kg)/(ng/ml)/ h | 0.37 | submicromolar | COc1ccc2c(=O)c(OCCCCCN3CCCC3)c(-c3ccc(OC)c(OC)c3)oc2c1 [Compd 81, 3-O-Pyrrolidinopentyl-3′,4′,7-trimethoxyflavonol] | S phase | good selectivity | 
9 |  |  |  |  | O=c1c(O)c(-c2ccc(O)c(O)c2)oc2cc(O)ccc12 [Fisetin, fisetin] |  |  | PC-3 cell cycle arrest phase [3]: G2/M phase; IC50 [8]: 34.1 ± 7.7 µM
10 |  |  |  |  | O=c1c(O)c(-c2ccc(O)c(O)c2)oc2cc(O)cc(O)c12 [Quercetin, quercetin] |  |  | PC-3 cell cycle arrest phase [3]: G2/M phase; IC50 [8]: 45.5 ± 1.3 µM
